According to ChEMBL document CHEMBL4364254 (J Med Chem, 2019):
Calls of active or inactive are those of the source. The rule behind the calls is not given here.

Legend:
[1] = biological target: Prostaglandin G/H synthase 2 (Homo sapiens, UniProt P35354); assay: Activity at human recombinant COX2 using arachidonic acid as substrate measured after 5 mins by ADHP reagent based fluorescence assay
Mus musculus = assay: Anti-hepatosteatosis activity in ethanol-induced C57BL/6 mouse model of hepatic steatosis assessed as reduction in liver weight at 0.3 mg/kg, po administered once daily via gavage for last 2 weeks of study measured post-last dose; format: functional, organism-based
In short: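 Female C57BL/6J mice (9 weeks old, 19–21 g) were kept on Lieber–DeCarli liquid diet, with ethanol raised from 1 to 5% (v/v) over 15 d and then held for 4 weeks, pair-fed. Dosing was 0.03, 0.1 or 0.3 mg/kg by oral gavage once daily for the last 2 weeks, in 0.5% Na-CMC/1% NMP/0.3% Tween 80. Read-outs were Oil Red O on 10 μm liver sections imaged at 10× and liver weight normalized to brain weight. n = 6–10 per group; t test versus ethanol + vehicle.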

Glucocorticoid receptor = Glucocorticoid receptor (Homo sapiens, UniProt P04150); assay: Displacement of [3H]dexamethasone from recombinant human GR after 360 mins by scintillation counting analysis
Histamine H1 receptor = Histamine H1 receptor (Homo sapiens, UniProt P35367); assay: Displacement of [3H]pyrilamine from recombinant human H1 receptor after 60 mins by scintillation counting analysis
Histamine H2 receptor = Histamine H2 receptor (Homo sapiens, UniProt P25021); assay: Displacement of [125I]APT from recombinant human H2 receptor after 120 mins by scintillation counting analysis
[2] = biological target: Sodium-dependent serotonin transporter (Homo sapiens, UniProt P31645); assay: Displacement of [3H]imipramine from recombinant human serotonin transporter after 120 mins by scintillation counting analysis
Cytochrome P450 2B6 = Cytochrome P450 2B6 (Homo sapiens, UniProt P20813); assay: Induction of CYP2B6 in human HepaRG cells at 10 uM measured after 24 hrs by qRT-PCR analysis relative to phenobarbital; format: ADME, cell-based; conditions: hepatocytes
In short: (§1)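 Cryopreserved HepaRG cells were plated on collagen I in Williams' E medium with GlutaMAX. On day 4 they were treated with 10 μM compound in serum-free induction medium for 24 h at 37 °C; the vehicle was 1% DMSO. Positive controls were omeprazole 50 μM (CYP1A2), phenobarbital 1 mM (CYP2B6) and rifampicin 10 μM (CYP3A4). mRNA was read by TaqMan qPCR with GAPDH as reference, using ΔΔCt, and expressed as % of the positive control.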

[3] = biological target: 5-hydroxytryptamine receptor 1A (Homo sapiens, UniProt P08908); assay: Displacement of [3H]8-OH-DPAT from recombinant human 5HT1A after 60 mins by scintillation counting analysis
[4] = biological target: GABA-A receptor; anion channel; assay: Displacement of [3H]flunitrazepam from rat brain GABAA ion channel after 60 mins by scintillation counting analysis
Acetylcholinesterase = Acetylcholinesterase (Homo sapiens, UniProt P22303); assay: Activity at human recombinant ACHE using acetylthiocholine as substrate measured after 30 mins by spectrophotometric assay
[5] = Half life in Sprague-Dawley rat plasma at 1 mg/kg, po by LC-MS/MS analysis; format: ADME, organism-based
[6] = biological target: Cholecystokinin receptor type A (Homo sapiens, UniProt P32238); assay: Displacement of [125I]CCK-8s from recombinant human CCK1 receptor after 60 mins by scintillation counting analysis
Vasopressin V1a receptor = Vasopressin V1a receptor (Homo sapiens, UniProt P37288); assay: Displacement of [3H]AVP from recombinant human V1A receptor after 60 mins by scintillation counting analysis
[7] = biological target: Alpha-1A adrenergic receptor (Homo sapiens, UniProt P35348); assay: Displacement of [3H]prazosin from recombinant human alpha 1A adrenoceptor after 60 mins by scintillation counting analysis
[8] = Cmax in C57BL6 mouse plasma at 0.3 mg/kg, po measured at 2 hrs post dose by LC-MS/MS analysis; format: ADME, organism-based; set-up: dose 0.3 mg/kg, route oral
In short: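 Female C57BL6 mice, 8 weeks old, received a single oral dose of 0.3 mg/kg in 1% NMP/0.3% Tween 80 in 0.5% Na-CMC. […] Maximum observed concentrations are reported; plasma clearance and half-life come from PK analysis.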

D(1A) dopamine receptor = D(1A) dopamine receptor (Homo sapiens, UniProt P21728); assay: Displacement of [3H]SCH23390 from recombinant human D1 receptor after 60 mins by scintillation counting analysis
D(2) dopamine receptor = D(2) dopamine receptor (Homo sapiens, UniProt P14416); assay: Displacement of [3H]7-OH-DPAT from recombinant human D2s receptor after 60 mins by scintillation counting analysis
[9] = biological target: Neuronal acetylcholine receptor; alpha4/beta2 (Homo sapiens, UniProt P17787+P43681); assay: Displacement of [3H]cytisine from recombinant human alpha4beta2 nAChR after 120 mins by scintillation counting analysis; format: protein-complex assay
Cytochrome P450 1A2 = Cytochrome P450 1A2 (Homo sapiens, UniProt P05177); assay: Induction of CYP1A2 in human HepaRG cells at 10 uM measured after 24 hrs by qRT-PCR analysis relative to omeprazole; format: ADME, cell-based; conditions: hepatocytes; in short: as §1
[10] = biological target: 5-hydroxytryptamine receptor 1B (Homo sapiens, UniProt P28222); assay: Displacement of [3H]GR125743 from recombinant human 5HT1B after 60 mins by scintillation counting analysis
Glutamate NMDA receptor = assay: Displacement of [3H]CGP 39653 from rat brain NMDA receptor after 60 mins by scintillation counting analysis

Vasopressin V1a receptor, sequence (P37288 whole entry): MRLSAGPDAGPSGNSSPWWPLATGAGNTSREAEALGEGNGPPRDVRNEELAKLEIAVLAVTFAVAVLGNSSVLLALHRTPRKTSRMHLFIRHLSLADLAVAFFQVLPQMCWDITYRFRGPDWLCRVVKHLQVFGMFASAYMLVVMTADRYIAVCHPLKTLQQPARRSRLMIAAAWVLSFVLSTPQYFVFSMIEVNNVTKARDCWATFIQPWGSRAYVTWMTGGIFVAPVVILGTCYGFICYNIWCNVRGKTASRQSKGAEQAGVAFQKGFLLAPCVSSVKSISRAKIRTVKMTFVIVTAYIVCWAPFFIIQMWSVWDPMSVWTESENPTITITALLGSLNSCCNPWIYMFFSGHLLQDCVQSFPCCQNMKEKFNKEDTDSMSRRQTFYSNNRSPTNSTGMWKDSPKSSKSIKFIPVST
Neuronal acetylcholine receptor; alpha4/beta2, sequence (P17787 whole entry): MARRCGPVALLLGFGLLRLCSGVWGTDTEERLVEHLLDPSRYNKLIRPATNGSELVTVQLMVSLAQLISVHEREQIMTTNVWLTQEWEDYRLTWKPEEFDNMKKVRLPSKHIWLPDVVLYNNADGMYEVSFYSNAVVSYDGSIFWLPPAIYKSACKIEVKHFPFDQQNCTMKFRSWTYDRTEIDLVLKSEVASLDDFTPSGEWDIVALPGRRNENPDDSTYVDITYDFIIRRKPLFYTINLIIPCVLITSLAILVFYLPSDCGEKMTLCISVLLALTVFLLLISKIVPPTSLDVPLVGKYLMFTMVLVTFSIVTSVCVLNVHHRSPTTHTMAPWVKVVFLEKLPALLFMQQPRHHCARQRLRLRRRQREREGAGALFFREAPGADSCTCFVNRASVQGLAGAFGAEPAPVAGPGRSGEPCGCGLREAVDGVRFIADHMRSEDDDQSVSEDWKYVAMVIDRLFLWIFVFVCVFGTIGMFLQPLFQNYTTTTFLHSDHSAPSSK
Neuronal acetylcholine receptor; alpha4/beta2, sequence (P43681 whole entry): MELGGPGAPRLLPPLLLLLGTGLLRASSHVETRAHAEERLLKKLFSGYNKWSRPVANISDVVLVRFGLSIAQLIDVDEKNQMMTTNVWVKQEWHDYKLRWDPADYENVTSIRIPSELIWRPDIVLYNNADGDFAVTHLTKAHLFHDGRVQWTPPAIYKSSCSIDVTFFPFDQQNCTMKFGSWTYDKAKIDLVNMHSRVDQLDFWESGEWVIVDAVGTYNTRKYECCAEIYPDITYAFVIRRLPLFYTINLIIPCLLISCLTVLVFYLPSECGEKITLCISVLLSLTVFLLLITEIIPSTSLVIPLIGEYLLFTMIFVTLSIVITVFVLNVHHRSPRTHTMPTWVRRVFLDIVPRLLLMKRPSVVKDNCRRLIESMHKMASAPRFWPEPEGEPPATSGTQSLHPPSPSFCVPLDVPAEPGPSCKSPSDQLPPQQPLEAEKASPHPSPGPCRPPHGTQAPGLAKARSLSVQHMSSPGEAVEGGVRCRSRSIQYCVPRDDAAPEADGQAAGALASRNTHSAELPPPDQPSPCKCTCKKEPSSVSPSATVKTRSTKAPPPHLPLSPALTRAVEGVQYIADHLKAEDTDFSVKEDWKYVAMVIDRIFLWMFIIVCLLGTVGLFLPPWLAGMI
Glucocorticoid receptor, sequence (P04150 whole entry): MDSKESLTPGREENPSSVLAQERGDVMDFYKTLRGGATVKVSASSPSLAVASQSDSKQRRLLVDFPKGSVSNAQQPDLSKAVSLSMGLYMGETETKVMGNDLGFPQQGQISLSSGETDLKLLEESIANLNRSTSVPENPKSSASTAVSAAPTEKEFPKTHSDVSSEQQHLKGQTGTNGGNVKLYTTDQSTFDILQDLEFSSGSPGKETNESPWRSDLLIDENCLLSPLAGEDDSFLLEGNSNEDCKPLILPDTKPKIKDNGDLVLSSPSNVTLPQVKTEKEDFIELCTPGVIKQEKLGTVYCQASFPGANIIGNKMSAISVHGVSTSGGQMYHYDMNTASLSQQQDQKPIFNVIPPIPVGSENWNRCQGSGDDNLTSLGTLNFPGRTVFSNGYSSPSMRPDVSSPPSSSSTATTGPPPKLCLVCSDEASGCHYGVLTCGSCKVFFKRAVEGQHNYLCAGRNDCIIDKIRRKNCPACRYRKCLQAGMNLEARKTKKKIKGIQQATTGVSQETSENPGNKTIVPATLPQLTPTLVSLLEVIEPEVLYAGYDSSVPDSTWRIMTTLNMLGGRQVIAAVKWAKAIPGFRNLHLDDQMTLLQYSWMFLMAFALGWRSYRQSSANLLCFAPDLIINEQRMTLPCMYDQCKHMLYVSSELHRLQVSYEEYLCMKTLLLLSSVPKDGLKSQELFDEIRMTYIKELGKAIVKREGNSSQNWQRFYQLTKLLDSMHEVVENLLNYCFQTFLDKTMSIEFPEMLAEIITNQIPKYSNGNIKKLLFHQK
Histamine H2 receptor, sequence (P25021 whole entry): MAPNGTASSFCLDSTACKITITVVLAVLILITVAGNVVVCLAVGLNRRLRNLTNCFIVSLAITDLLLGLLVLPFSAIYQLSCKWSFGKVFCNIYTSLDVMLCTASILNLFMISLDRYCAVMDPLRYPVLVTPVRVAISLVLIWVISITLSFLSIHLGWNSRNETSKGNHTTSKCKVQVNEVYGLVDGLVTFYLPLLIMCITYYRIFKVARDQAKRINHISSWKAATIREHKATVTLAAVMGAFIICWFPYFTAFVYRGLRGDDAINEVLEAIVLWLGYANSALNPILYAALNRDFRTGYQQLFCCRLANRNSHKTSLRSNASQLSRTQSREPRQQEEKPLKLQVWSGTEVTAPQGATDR
5-hydroxytryptamine receptor 1B, sequence (P28222 whole entry): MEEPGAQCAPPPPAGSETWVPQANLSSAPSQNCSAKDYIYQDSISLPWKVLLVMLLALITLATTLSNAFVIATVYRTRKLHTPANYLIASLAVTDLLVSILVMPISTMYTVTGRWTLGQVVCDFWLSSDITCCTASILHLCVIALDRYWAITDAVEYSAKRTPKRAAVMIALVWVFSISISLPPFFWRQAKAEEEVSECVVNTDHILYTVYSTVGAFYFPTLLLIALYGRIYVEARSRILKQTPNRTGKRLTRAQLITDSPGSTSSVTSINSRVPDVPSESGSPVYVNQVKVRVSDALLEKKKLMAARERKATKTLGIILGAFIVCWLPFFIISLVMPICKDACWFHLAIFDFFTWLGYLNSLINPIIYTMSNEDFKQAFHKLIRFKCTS
Cholecystokinin receptor type A, sequence (P32238 whole entry): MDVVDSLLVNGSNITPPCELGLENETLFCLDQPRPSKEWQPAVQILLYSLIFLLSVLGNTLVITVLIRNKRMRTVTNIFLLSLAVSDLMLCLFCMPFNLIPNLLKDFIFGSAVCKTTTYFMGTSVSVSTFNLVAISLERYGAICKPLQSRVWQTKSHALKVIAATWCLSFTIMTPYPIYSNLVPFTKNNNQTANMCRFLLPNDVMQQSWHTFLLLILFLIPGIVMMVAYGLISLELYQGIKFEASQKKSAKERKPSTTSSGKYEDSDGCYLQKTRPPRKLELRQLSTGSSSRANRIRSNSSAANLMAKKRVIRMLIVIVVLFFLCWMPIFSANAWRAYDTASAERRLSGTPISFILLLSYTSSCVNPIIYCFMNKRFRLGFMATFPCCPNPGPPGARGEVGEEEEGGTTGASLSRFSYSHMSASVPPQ
Acetylcholinesterase, sequence (P22303 whole entry): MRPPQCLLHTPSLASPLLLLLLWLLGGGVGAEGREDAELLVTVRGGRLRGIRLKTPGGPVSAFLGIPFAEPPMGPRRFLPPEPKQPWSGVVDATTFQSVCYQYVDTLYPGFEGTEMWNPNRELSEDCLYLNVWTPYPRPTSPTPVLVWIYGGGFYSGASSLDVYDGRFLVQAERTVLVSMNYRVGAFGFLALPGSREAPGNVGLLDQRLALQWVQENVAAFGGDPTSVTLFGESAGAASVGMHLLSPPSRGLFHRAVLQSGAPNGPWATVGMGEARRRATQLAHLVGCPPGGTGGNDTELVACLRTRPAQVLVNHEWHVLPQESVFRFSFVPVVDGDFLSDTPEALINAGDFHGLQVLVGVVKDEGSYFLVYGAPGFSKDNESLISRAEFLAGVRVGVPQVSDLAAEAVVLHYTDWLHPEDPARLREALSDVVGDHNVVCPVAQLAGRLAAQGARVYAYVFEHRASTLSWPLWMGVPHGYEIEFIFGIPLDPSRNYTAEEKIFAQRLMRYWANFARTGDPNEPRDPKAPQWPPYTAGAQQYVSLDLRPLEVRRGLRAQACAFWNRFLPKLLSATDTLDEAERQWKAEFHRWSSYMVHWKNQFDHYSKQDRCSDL
D(2) dopamine receptor, sequence (P14416 whole entry): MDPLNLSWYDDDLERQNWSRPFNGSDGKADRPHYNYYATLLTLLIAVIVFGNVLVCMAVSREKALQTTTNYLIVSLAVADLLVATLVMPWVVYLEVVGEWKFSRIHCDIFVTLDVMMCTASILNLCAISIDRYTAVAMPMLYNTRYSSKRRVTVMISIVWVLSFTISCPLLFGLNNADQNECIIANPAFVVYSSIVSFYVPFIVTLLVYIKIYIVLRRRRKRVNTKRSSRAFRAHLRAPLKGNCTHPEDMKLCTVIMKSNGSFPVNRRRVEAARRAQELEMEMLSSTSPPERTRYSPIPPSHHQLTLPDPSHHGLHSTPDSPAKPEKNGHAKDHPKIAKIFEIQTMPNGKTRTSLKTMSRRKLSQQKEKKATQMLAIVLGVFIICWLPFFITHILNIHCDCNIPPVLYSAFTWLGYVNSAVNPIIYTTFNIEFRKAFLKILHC
5-hydroxytryptamine receptor 1A, sequence (P08908 whole entry): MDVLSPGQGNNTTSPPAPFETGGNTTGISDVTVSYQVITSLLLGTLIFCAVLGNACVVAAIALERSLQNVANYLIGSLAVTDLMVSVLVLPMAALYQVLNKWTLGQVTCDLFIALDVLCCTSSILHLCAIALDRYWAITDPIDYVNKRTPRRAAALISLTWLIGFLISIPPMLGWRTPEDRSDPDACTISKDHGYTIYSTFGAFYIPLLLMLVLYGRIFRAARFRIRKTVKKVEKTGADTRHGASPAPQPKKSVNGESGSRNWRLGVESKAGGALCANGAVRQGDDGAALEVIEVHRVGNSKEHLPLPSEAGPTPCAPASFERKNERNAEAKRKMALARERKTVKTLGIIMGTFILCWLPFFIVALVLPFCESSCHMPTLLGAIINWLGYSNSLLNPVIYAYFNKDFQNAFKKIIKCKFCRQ

Question: With `O=C(Nc1ccc(OC(F)F)nc1)NC1CCN(c2ncnc3c2nc(-c2ccccc2Cl)n3-c2ccc(Cl)cc2)CC1` as the molecule, how does the EC50 [1] read?
Answer: Its EC50 is > 10 µM.

Question: And the IC50 [1]?
Answer: The IC50 was > 10 µM.

Question: What about the Activity (Mus musculus) of the same molecule?
Answer: Its Activity is “Active”.

Question: What about the EC50 (Glucocorticoid receptor) of the same molecule?
Answer: The EC50 was > 10 µM.

Question: And the IC50 (Glucocorticoid receptor)?
Answer: The IC50 was > 10 µM.

Question: What about the EC50 (Histamine H1 receptor) of the same molecule?
Answer: Its EC50 is > 10 µM.

Question: What about the IC50 (Histamine H1 receptor) of the same molecule?
Answer: Its IC50 is > 10 µM.

Question: What about the EC50 (Histamine H2 receptor) of the same molecule?
Answer: Its EC50 is > 10 µM.

Question: And the IC50 (Histamine H2 receptor)?
Answer: Its IC50 is > 10 µM.

Question: And the EC50 [2]?
Answer: Its EC50 is > 10 µM.

Question: What about the IC50 [2] of the same molecule?
Answer: Its IC50 is > 10 µM.

Question: What about the Activity (Cytochrome P450 2B6) of the same molecule?
Answer: Its Activity is < 10%.

Question: What about the EC50 [3] of the same molecule?
Answer: The EC50 was > 10 µM.

Question: What about the IC50 [3] of the same molecule?
Answer: Its IC50 is > 10 µM.

Question: What about the EC50 [4] of the same molecule?
Answer: The EC50 was > 10 µM.

Question: What about the IC50 [4] of the same molecule?
Answer: Its IC50 is > 10 µM.

Question: What about the EC50 (Acetylcholinesterase) of the same molecule?
Answer: Its EC50 is > 10 µM.

Question: And the IC50 (Acetylcholinesterase)?
Answer: The IC50 was > 10 µM.

Question: What about the half-life [5] of the same molecule?
Answer: Its half-life is 9.9 h.

Question: What about the EC50 [6] of the same molecule?
Answer: The EC50 was > 10 µM.

Question: What about the IC50 [6] of the same molecule?
Answer: The IC50 was > 10 µM.

Question: And the EC50 (Vasopressin V1a receptor)?
Answer: Its EC50 is > 10 µM.

Question: What about the IC50 (Vasopressin V1a receptor) of the same molecule?
Answer: Its IC50 is > 10 µM.

Question: And the EC50 [7]?
Answer: Its EC50 is > 10 µM.

Question: And the IC50 [7]?
Answer: The IC50 was > 10 µM.

Question: What about the Cmax [8] of the same molecule?
Answer: The Cmax was 940 ng/mL.

Question: And the EC50 (D(1A) dopamine receptor)?
Answer: The EC50 was > 10 µM.

Question: What about the IC50 (D(1A) dopamine receptor) of the same molecule?
Answer: Its IC50 is > 10 µM.

Question: What about the EC50 (D(2) dopamine receptor) of the same molecule?
Answer: Its EC50 is > 10 µM.

Question: What about the IC50 (D(2) dopamine receptor) of the same molecule?
Answer: Its IC50 is > 10 µM.

Question: What about the EC50 [9] of the same molecule?
Answer: Its EC50 is > 10 µM.

Question: What about the IC50 [9] of the same molecule?
Answer: The IC50 was > 10 µM.

Question: And the Activity (Cytochrome P450 1A2)?
Answer: Its Activity is < 1%.

Question: And the EC50 [10]?
Answer: The EC50 was > 10 µM.

Question: What about the IC50 [10] of the same molecule?
Answer: The IC50 was > 10 µM.

Question: What about the EC50 (Glutamate NMDA receptor) of the same molecule?
Answer: Its EC50 is > 10 µM.

Question: What about the IC50 (Glutamate NMDA receptor) of the same molecule?
Answer: Its IC50 is > 10 µM.
